# Published values of several laboratories.
# Each line is one published result; the experiments were not run side by side.
# SLC22A8: Organic anion transporter 3 (SLC22A8, Homo sapiens, UniProt Q8TCC7)
Compound,target or system,test,test system,conditions,measurement,result
O=C(O)CSc1nnc(Br)n1-c1ccc(C2CC2)c2ccccc12,SLC22A8,"transporter uptake, inhibitor, radiometric",,"5 µM, 1 h, oocytes",inhibition,64%
COc1ccc([C@@H]2CN(C(=O)[C@@H](O)CO)C[C@@]2(C)[C@@H](C)O)cc1OC1CN(c2ccc(C)cn2)C1,,,"human, plasma","oral, 20 mg, single dose, healthy volunteers",AUC(0-inf),4090 ng·h/mL
CCc1nc2c(C)cc(N3CCN(CC(=O)N4CC(O)C4)CC3)cn2c1N(C)c1nc(-c2ccc(F)cc2)c(C#N)s1,,,"human, plasma","oral, 1500 mg, single dose, fed, healthy volunteers",AUC(0-inf),168000 ng·h/mL
CC(C)(O)c1ccccc1-c1ccc2[nH]c(/C=C/c3ccc(C(F)(F)F)cc3)nc2c1,,,"male human, plasma","oral, 5 mg, single dose, fasted, healthy volunteers",AUC(0-t),971 ng·h/mL
CC(C)(C)c1ccc(O)c(CN(Cc2cc(C(C)(C)C)ccc2O)C2CCC(NC(N)=O)CC2)c1 (stereo not shown),,,"male C57BL/6 mouse, brain","intraperitoneal, 5 mg/kg, single dose",tissue/plasma ratio,0.68
CN(C(=O)n1cnc(-c2ccc[n+]([O-])c2)c1)C1CCCCC1,SLC22A8,"transporter uptake, inhibitor",HEK293,3 µg/mL,inhibition,10%
CCCCNc1cc(C(=O)O)cc(S(N)(=O)=O)c1Oc1ccccc1,SLC22A8,"transporter uptake, inhibitor, radiometric",,"200 µM, 1 h, oocytes",inhibition,97%
CC(C)n1cc(C#N)c2cc(-n3cc(C(=O)O)cn3)ccc21,,,"human, plasma","oral, 200 mg, single dose, fed",AUC(0-t),43700 ng·h/mL
CON=C(N)c1ccc(-c2ccc(-c3ccc(C(N)=NOC)cc3)o2)cc1,"Cytochrome P450 4F3 (CYP4F3, Homo sapiens, UniProt Q08477)","enzyme activity, substrate",,,Km,3.2 µM
CC(=O)O[C@H]1C(=O)[C@@]2(C)[C@H]([C@H](OC(=O)c3ccccc3)[C@]3(O)C[C@H](OC(=O)[C@H](O)[C@@H](NC(=O)c4ccccc4)c4ccccc4)C(C)=C1C3(C)C)[C@]1(OC(C)=O)CO[C@@H]1C[C@@H]2O,Bel-7402,"cell growth or viability, MTT",,48 h,IC50,28.2 µM
